Measured values collected from several papers.
Compare with care: the assays were run in different laboratories.
CDK4: Cyclin-dependent kinase 4 (CDK4, Homo sapiens, UniProt P11802)
REN: Renin (REN, Homo sapiens, UniProt P00797)
Maoa: Amine oxidase [flavin-containing] A (Maoa, Rattus norvegicus, UniProt P21396)

SMILES	target	effect on	mode	method	tested at	inhibition [%]
CCOC(=O)[C@H]1Cc2c(cc([N+](=O)[O-])cc2[N+](=O)[O-])[C@@H](O)[C@@]12C(=O)Nc1ccc(C)cc12	CDK4	cell-free assay	inhibitor	TR-FRET	1 µM	67.8
COCCCOc1cc(C[C@@H](C[C@H](N)[C@@H](O)C[C@H](C(=O)NCC(C)(C)C(N)=O)C(C)C)C(C)C)ccc1OC	REN	enzyme activity	inhibitor	–	1 nM	11
c1ccc(C(NCCNC(c2ccccc2)c2ccccc2)c2ccccc2)cc1	REN	enzyme activity	inhibitor	–	10 µM	30
C#Cc1n[nH]c2c(-c3cn(C(C)c4ccccn4)c(=O)[nH]c3=O)cc(F)cc12 (centres unmarked)	Tyrosine-protein kinase Fer (FER, Homo sapiens, UniProt P16591)	enzyme activity	inhibitor	–	1 µM	6.8
CN(C)C(=O)COC(=O)Cc1ccc(OC(=O)c2ccc(NC(=N)N)cc2)cc1	REN	enzyme activity	inhibitor	–	10 µM	1
O=C(Nc1cccnn1)N1CCN([C@@H]2CCOc3cc(C(F)(F)F)ccc32)CC1	Maoa	cell-free assay	–	–	20 µM	14
CCOC(=O)[C@H]1Cc2c(cc([N+](=O)[O-])cc2[N+](=O)[O-])[C@@H](O)[C@@]12C(=O)Nc1ccc(Cl)cc12	CDK4	cell-free assay	inhibitor	TR-FRET	1 µM	70.2
C#Cc1n[nH]c2c(-c3cn([C@@H](C)c4ccccc4)c(=O)[nH]c3=O)cc(F)cc12	Fibroblast growth factor receptor 3 (FGFR3, Homo sapiens, UniProt P22607)	enzyme activity	inhibitor	–	0.1 µM	-2.7
CCOC(=O)[C@H]1Cc2c(cc([N+](=O)[O-])cc2[N+](=O)[O-])[C@@H](O)[C@@]12C(=O)Nc1cc(Br)ccc12	CDK4	cell-free assay	inhibitor	TR-FRET	1 µM	59
CC(C)C[C@H](NC(=O)[C@H](Cc1ccccc1)NC(=O)c1cnccn1)B(O)O	Chymotrypsinogen A (Bos taurus, UniProt P00766)	enzyme activity	inhibitor	–	33 µM	53
Cn1cc(-c2cc(F)cc(N3CCn4c(cc5c4CCCC5)C3=O)c2CO)cc(Nc2ccc(N3CCN(C4COC4)CC3)cn2)c1=O	Serine/threonine-protein kinase MRCK beta (CDC42BPB, Homo sapiens, UniProt Q9Y5S2)	enzyme activity	inhibitor	–	0.1 µM	2
Cc1ncc(C)n2nc(/C=C/c3nc(N4CCCC4)cc(N4CCOCC4)n3)nc12	Maoa	ligand displacement	–	–	10 µM	2
CCOC(=O)[C@H]1Cc2c(cc([N+](=O)[O-])cc2[N+](=O)[O-])[C@@H](O)[C@@]12C(=O)Nc1cccc(Br)c12	CDK4	cell-free assay	inhibitor	TR-FRET	1 µM	45.6
COc1cc(Nc2ncc(F)c(Nc3ccc4c(n3)NC(=O)C(C)(C)O4)n2)cc(OC)c1OC	Cyclin-G-associated kinase (GAK, Homo sapiens, UniProt O14976)	binding	–	–	10 µM	95
